Measurements as given in ChEMBL document CHEMBL1124597, “Quinones. 4. Novel eicosanoid antagonists: synthesis and pharmacological evaluation” (J Med Chem, 1989).

Experiments:
[1] = species on record: Oryctolagus cuniculus; assay: In vitro concentration that reduced U-44069-induced contraction of the rabbit aorta by 50%; type: functional
Procedure, shortened: (§1)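 Rabbit aortic strips (2-3 mm × 3 cm) in Krebs-Henseleit, 37 °C, 95% O2/5% CO2, 2 g resting tension, isometric recording. Drugs (final 10⁻⁵ to 10⁻⁸ M, 0.01% DMSO) added 10 min before U-44069 (2-6 nM, about 50% of the 30 mM KCl contraction). Percent inhibition, or concentration reducing contraction by 50%; duplicate means.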

[2] = species on record: Oryctolagus cuniculus; assay: In vitro percent inhibition against U-44,069 (10e-7 M) induced contraction of rabbit aorta at 10e-6 M concentration; type: functional; procedure, shortened: as §1
[3] = species on record: Oryctolagus cuniculus; assay: In vitro percent inhibition against U-44,069 (10e-7 M) induced contraction of rabbit aorta at 10e-5 M concentration.; type: functional; procedure, shortened: as §1
[4] = species on record: Oryctolagus cuniculus; assay: In vitro percent inhibition against U-44,069 (10e-7 M) induced contraction of rabbit aorta at 10e-7 M concentration; type: functional; procedure, shortened: as §1
[5] = species on record: Oryctolagus cuniculus; assay: Percent inhibition of compound against U-44,069 (10e-7 M) induced contraction of rabbit aorta at 3*10e-8 M concentration; type: functional; procedure, shortened: as §1
[6] = species on record: Oryctolagus cuniculus; assay: In vitro concentration that reduced U-44069-induced contraction of the rabbit aorta; type: functional; details: read-out: pA2 (converted); procedure, shortened: as §1
[7] = system: Cavia porcellus; assay: In vivo percentage of inhibition against LTD -induced bronchoconstriction in guinea pig at a concentration of 0.08 mg/kg after 1 hour of oral administration; type: functional
Procedure, shortened: (§2)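 Urethane-anesthetized (1.5 g/kg ip) guinea pigs given gallamine (1 mg/kg iv); bronchoconstriction measured by Konzett-Rössler overflow. Challenge was U-46619, LTD4 or PAF at 10 μg/kg iv, or IgG1-mediated in animals sensitized ip with egg albumin (1 mg/kg)/FCA and used 3 weeks later. Drug given orally in 5% gum arabic 1 h before challenge; n = 8. ID50 = dose giving 50% inhibition.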

[8] = system: Cavia porcellus; assay: In vivo percentage of inhibition against LTD -induced bronchoconstriction in guinea pig at a concentration of 0.31 mg/kg after 1 hour of oral administration; type: functional
Procedure, shortened: (§3)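 Guinea pigs were challenged iv with LTD4, PAF or U-46619, each at 10 µg/kg. Bronchoconstriction was measured by the Konzett-Rössler overflow method, as for the sensitized animals (urethane 1.5 g/kg ip, gallamine 1 mg/kg iv). Drug suspended in 5% gum arabic was dosed orally 1 h before spasmogen; eight animals per group; percent inhibition of bronchoconstriction.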

[9] = system: Cavia porcellus; assay: In vivo percentage of inhibition against U-46619 -induced bronchoconstriction in guinea pig at a concentration of 0.31 mg/kg after 1 hour of oral administration; type: functional; procedure, shortened: as §3
[10] = system: Cavia porcellus; assay: In vivo percentage of inhibition against U-46619 -induced bronchoconstriction in guinea pig at a concentration of 0.08 mg/kg after 1 hour of oral administration; type: functional; procedure, shortened: as §2
[11] = system: Cavia porcellus; assay: In vivo percentage of inhibition against LTD -induced bronchoconstriction in guinea pig at a concentration of 1.25 mg/kg after 1 hour of oral administration; type: functional; procedure, shortened: as §2
[12] = system: Cavia porcellus; assay: In vivo percentage of inhibition against LTD -induced bronchoconstriction in guinea pig at a concentration of 5 mg/kg after 1 hour of oral administration; type: functional; procedure, shortened: as §2
[13] = system: Cavia porcellus; assay: In vivo percentage of inhibition against U-46619-induced bronchoconstriction in guinea pig at a concentration of 1.25 mg/kg after 1 hour of oral administration; type: functional; procedure, shortened: as §2
[14] = species on record: Cavia porcellus; assay: In vitro concentration that reduced U-46619-induced contraction of guinea pig lung; details: read-out: pA2 (converted)
[15] = species on record: Cavia porcellus; assay: In vitro concentration that reduced U-44069-induced aggregation of guinea pig platelets by 50%; type: functional
Procedure, shortened: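 PRP from conscious male guinea pigs, blood taken by cardiac puncture into 3.15% citrate (1:9); platelets adjusted to 450 000/μL. PRP preincubated 2 min at 37 °C, then incubated 2 min with U-44069 at a concentration giving submaximal aggregation. IC50 = antagonist concentration reducing aggregation by 50%.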

[16] = species on record: Cavia porcellus; assay: In vitro concentration that reduced U-46619-induced contraction of guinea pig lung; details: read-out: pA2 (converted); remark: listed apart in the source
[17] = system: Cavia porcellus; assay: In vivo percentage of inhibition against IgG1 -induced bronchoconstriction in guinea pig at a concentration of 0.31 mg/kg after 1 hour of oral administration; type: functional
Procedure, shortened: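 Guinea pigs sensitized ip with egg albumin (1 mg/kg) emulsified in Freund's complete adjuvant. Three weeks later, animals whose sera at 1:1000 gave a positive 3-h passive cutaneous anaphylaxis were used. Under urethane (1.5 g/kg ip) and gallamine (1 mg/kg iv), IgG1-mediated bronchoconstriction was measured by Konzett-Rössler overflow. Drug in 5% gum arabic was given orally 1 h before challenge; eight animals per group.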

[18] = system: Cavia porcellus; assay: In vivo inhibition against U-46619-induced bronchoconstriction in guinea pig; type: functional; details: read-out: ID50 (the source's name); procedure, shortened: as §2
[19] = system: Cavia porcellus; assay: In vivo inhibition against LTD-induced bronchoconstriction in guinea pig; type: functional; details: read-out: ID50 (the source's name); procedure, shortened: as §2
[20] = system: Cavia porcellus; assay: In vivo percentage of inhibition against PAF -induced bronchoconstriction in guinea pig at a concentration of 0.31 mg/kg after 1 hour of oral administration; type: functional; procedure, shortened: as §3
[21] = system: Cavia porcellus; assay: In vivo percentage of inhibition against PAF-induced bronchoconstriction in guinea pig at a concentration of 1.25 mg/kg after 1 hour of oral administration; type: functional; procedure, shortened: as §2
[22] = system: Cavia porcellus; assay: In vivo percentage of inhibition against IgG1 -induced bronchoconstriction in guinea pig at a concentration of 1.25 mg/kg after 1 hour of oral administration; type: functional; procedure, shortened: as §2
[23] = system: Cavia porcellus; assay: In vivo percentage of inhibition against IgG1 -induced bronchoconstriction in guinea pig at a concentration of 5 mg/kg after 1 hour of oral administration; type: functional; procedure, shortened: as §2
[24] = system: Cavia porcellus; assay: In vivo inhibition against IgG1-induced bronchoconstriction in guinea pig; type: functional; details: read-out: ID50 (the source's name); procedure, shortened: as §2
[25] = system: Cavia porcellus; assay: In vivo percentage of inhibition against PAF-induced bronchoconstriction in guinea pig at a concentration of 5 mg/kg after 1 hour of oral administration; type: functional; procedure, shortened: as §2

SMILES	IC50 [1]	Inhibition [2]	Inhibition [3]	also measured
COC1=C(OC)C(=O)C(C(CCCCCC(=O)O)c2ccc(F)cc2)=C(C)C1=O (stereo not drawn)	3200 nM	0%	99%	
CC1=C(C)C(=O)C(C(CCCCCC(N)=O)c2ccccc2)=C(C)C1=O (stereo not drawn)			6%	
CC1=C(C)C(=O)C(C(CCOc2cccc(C(=O)O)c2)c2ccccc2)=C(C)C1=O (stereo not drawn)			2%	
COC1=C(OC)C(=O)C(C(CCCCCC(=O)O)c2ccccc2)=C(C)C1=O (stereo not drawn)			0%	
CC1=C(C)C(=O)C(C(CCCCCC(=O)O)c2ccc(F)cc2)=C(C)C1=O (stereo not drawn)	48 nM	100%	100%	Inhibition [4]: 96%; Inhibition [5]: 20%
CC1=C(C)C(=O)C(C(CCCCCC(=O)NC(C)C)c2ccccc2)=C(C)C1=O (stereo not drawn)			8%	
CC1=C(C)C(=O)C([C@H](CCCCCC(=O)O)c2ccccc2)=C(C)C1=O				Kb [6]: 2.51 nM; inhibition in vivo at 0.08 mg/kg [7]: 12%; inhibition in vivo at 0.31 mg/kg [8]: 85%; inhibition in vivo at 0.31 mg/kg [9]: 75%; inhibition in vivo at 0.08 mg/kg [10]: 72%; inhibition in vivo at 1.25 mg/kg [11]: 85%; inhibition in vivo at 5 mg/kg [12]: 80%; inhibition in vivo at 1.25 mg/kg [13]: 93%; Kb [14]: 1.58 nM; IC50 [15]: 120 nM
CC1=C(C)C(=O)C(C(CCCCCC(=O)O)c2ccc(Br)cc2)=C(C)C1=O (stereo not drawn)	1700 nM	36%	94%	
CC1=C(C)C(=O)C(C(CCCCCC(=O)O)c2ccccc2)=C(C)C1=O (stereo not drawn) [SERATRODAST]	100 nM	99%	99%	Kb [6]: 5.25 nM; Inhibition [4]: 49%; Kb [16]: 5.13 nM; inhibition in vivo at 0.08 mg/kg [7]: 24%; inhibition in vivo at 0.31 mg/kg [8]: 58%; inhibition in vivo at 0.31 mg/kg [17]: 71%; ED50 [18]: 0.13 mg/kg; ED50 [19]: 0.19 mg/kg; inhibition in vivo at 0.31 mg/kg [9]: 89%; inhibition in vivo at 0.08 mg/kg [10]: 31%; inhibition in vivo at 0.31 mg/kg [20]: 66%; inhibition in vivo at 1.25 mg/kg [11]: 77%; inhibition in vivo at 5 mg/kg [12]: 94%; inhibition in vivo at 1.25 mg/kg [21]: 94%; inhibition in vivo at 1.25 mg/kg [13]: 90%; inhibition in vivo at 1.25 mg/kg [22]: 85%; inhibition in vivo at 5 mg/kg [23]: 91%; ED50 [24]: 0.2 mg/kg; inhibition in vivo at 5 mg/kg [25]: 85%; IC50 [15]: 350 nM
CC1=C(C(CCCCCC(=O)O)c2ccccc2)C(=O)c2ccccc2C1=O (stereo not drawn)	240 nM	99%	100%	Inhibition [4]: 20%
CC1=C(C)C(=O)C(C(CCCC(=O)O)c2ccccc2)=C(C)C1=O (stereo not drawn)			24%	
CC1=C(C)C(=O)C(C(CCCCCc2nnn[nH]2)c2ccccc2)=C(C)C1=O (stereo not drawn)			2%	
CCCCCCC(C1=C(C)C(=O)C(C)=C(C)C1=O)c1ccccc1 (stereo not drawn)			25%	
CC1=C(C)C(=O)C(C(CCC(=O)O)c2ccccc2)=C(C)C1=O (stereo not drawn)			0%	
CC1=C(C)C(=O)C(C(CCCCCC(=O)O)c2ccccc2C)=C(C)C1=O (stereo not drawn)	3200 nM	0%	99%	
CC1=C(C)C(=O)C(C(CCCCCCCC(=O)O)c2ccccc2)=C(C)C1=O (stereo not drawn)	3400 nM	0%	94%	
CC1=C(C)C(=O)C(C(CCCC#CC(=O)O)c2ccccc2)=C(C)C1=O (stereo not drawn)			72%	
CC1=C(C)C(=O)C(C(CCC(=O)NCC(=O)O)c2ccccc2)=C(C)C1=O (stereo not drawn)			0%	
CC1=C(C)C(=O)C(C(CCCCCC(=O)O)c2cccs2)=C(C)C1=O (stereo not drawn)	760 nM	65%	100%	Inhibition [4]: 0%
